In brackets after ≈: the same amount, converted by molar mass. Activity calls are given as the source filed them. The rule behind the calls is not given here.
Key:
Bacillus subtilis [1] = assay: Bactericidal activity against Bacillus subtilis MTCC 121 after 24 hrs; type: functional; settings: MTCC 121, 24 h
Candida albicans [2] = assay: Antifungal activity against Candida albicans MTCC 227 assessed as growth inhibition by macrodilution tube method; type: functional
Outline: (§1)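 The MIC against the yeasts was determined with amphotericin-B as the reference standard drug.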

Staphylococcus aureus [3] = assay: Antibacterial activity against Staphylococcus aureus MTCC 96 assessed as growth inhibition after 24 hrs by macrodilution tube method; type: functional; settings: MTCC 96, 24 h
Saccharomyces cerevisiae [4] = assay: Antifungal activity against Saccharomyces cerevisiae MTCC 170 assessed as growth inhibition at 4 mg/mL after 24 hrs by agar well diffusion method; type: functional; settings: MTCC 170, 24 h, read-out: DIZ
Outline: (§2)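 Agar wells 8 mm in diameter. The read-out is the diameter of the growth inhibition zone in mm, including the well, given as the mean of three replicates.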

Pseudomonas aeruginosa [5] = settings: MTCC 741, 4 mg/mL
Bacillus subtilis [6] = assay: Antibacterial activity against Bacillus subtilis MTCC 121 assessed as growth inhibition at 4 mg/mL after 24 hrs by agar well diffusion method; type: functional; settings: MTCC 121, 24 h, read-out: DIZ; outline: as §2
Saccharomyces cerevisiae [7] = assay: Antifungal activity against Saccharomyces cerevisiae MTCC 170 assessed as growth inhibition by macrodilution tube method; type: functional; outline: as §1
Escherichia coli = assay: Antibacterial activity against Escherichia coli MTCC 1652 assessed as growth inhibition at 4 mg/mL after 24 hrs by agar well diffusion method; type: functional, organism-based
Outline: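 Agar well diffusion with 8 mm wells. The inhibition zone diameter is reported in mm, with the well diameter included. Values are means of three replicates.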

Staphylococcus aureus [8] = assay: Antibacterial activity against Staphylococcus aureus MTCC 96 assessed as growth inhibition at 4 mg/mL after 24 hrs by agar well diffusion method; type: functional; settings: MTCC 96, 24 h, read-out: DIZ; outline: as §2
Staphylococcus aureus [9] = assay: Bactericidal activity against Staphylococcus aureus MTCC 96 after 24 hrs; type: functional; settings: MTCC 96, 24 h
Candida albicans [10] = assay: Antifungal activity against Candida albicans MTCC 227 assessed as growth inhibition at 4 mg/mL after 24 hrs by agar well diffusion method; type: functional; settings: MTCC 227, 24 h, read-out: DIZ; outline: as §2
Bacillus subtilis [11] = assay: Antibacterial activity against Bacillus subtilis MTCC 121 assessed as growth inhibition after 24 hrs by macrodilution tube method; type: functional; settings: MTCC 121, 24 h
Pseudomonas aeruginosa [12] = assay: microbe, parasite or virus in culture; settings: MTCC 741, 24 h, read-out: DIZ

Row | Structure (SMILES) | MBC (Bacillus subtilis [1]) | MIC (Candida albicans [2]) | MIC (Staphylococcus aureus [3]) | zone of inhibition at 4000 µg/mL (Saccharomyces cerevisiae [4]) | DIZ (Pseudomonas aeruginosa [5]) | zone of inhibition at 4000 µg/mL (Bacillus subtilis [6]) | MIC (Saccharomyces cerevisiae [7]) | diameter of the inhibition zone (DIZ) (Escherichia coli) | zone of inhibition at 4000 µg/mL (Staphylococcus aureus [8]) | MBC (Staphylococcus aureus [9]) | zone of inhibition at 4000 µg/mL (Candida albicans [10]) | MIC (Bacillus subtilis [11]) | zone of inhibition at 4000 µg/mL (Pseudomonas aeruginosa [12])
1 | CC1(C)CC(=O)C2=C(C1)OC(N)=C(C#N)C21C(=O)N(Cc2cn(-c3ccc([N+](=O)[O-])cc3)nn2)c2ccccc21 (stereo not given) | 256 µg/mL (≈ 476 µM) | 256 µg/mL (≈ 476 µM) | 128 µg/mL (≈ 238 µM) | 15.3 mm | inactive | 17.3 mm | 256 µg/mL (≈ 476 µM) | inactive | 16.6 mm | 128 µg/mL (≈ 238 µM) | 14.3 mm | 128 µg/mL (≈ 238 µM) | 
2 | Cc1ccc(-n2cc(CN3C(=O)C4(C(C#N)=C(N)OC5=C4C(=O)CCC5)c4ccccc43)nn2)cc1 (stereo not given) | 128 µg/mL (≈ 267 µM) | 128 µg/mL (≈ 267 µM) | 256 µg/mL (≈ 535 µM) | 15.6 mm | inactive | 16.3 mm | 128 µg/mL (≈ 267 µM) | inactive | 13.6 mm | 512 µg/mL (≈ 1070 µM) | 14.3 mm | 128 µg/mL (≈ 267 µM) | 
3 | N#CC1=C(N)OC2=C(C(=O)CCC2)C12C(=O)N(Cc1cn(-c3ccc(Br)cc3)nn1)c1ccccc12 (stereo not given) | 128 µg/mL (≈ 236 µM) | 512 µg/mL (≈ 942 µM) | 64 µg/mL (≈ 118 µM) | 14.3 mm | inactive | 20.3 mm | 256 µg/mL (≈ 471 µM) | inactive | 18.6 mm | 64 µg/mL (≈ 118 µM) | 12.6 mm | 32 µg/mL (≈ 58.9 µM) | 
4 | Cc1ccc(-n2cc(CN3C(=O)C4(C(C#N)=C(N)OC5=C4C(=O)CC(C)(C)C5)c4ccccc43)nn2)cc1 (stereo not given) | 256 µg/mL (≈ 505 µM) | 512 µg/mL (≈ 1010 µM) | 128 µg/mL (≈ 253 µM) | 14 mm | inactive | 15.6 mm | 256 µg/mL (≈ 505 µM) | inactive | 14.3 mm | 256 µg/mL (≈ 505 µM) | 12.6 mm | 32 µg/mL (≈ 63.2 µM) | 
5 | CC1(C)CC(=O)C2=C(C1)OC(N)=C(C#N)C21C(=O)N(Cc2cn(-c3ccc(Br)cc3)nn2)c2ccccc21 (stereo not given) | 64 µg/mL (≈ 112 µM) | 512 µg/mL (≈ 896 µM) | 32 µg/mL (≈ 56 µM) | 14.6 mm | inactive | 22.2 mm | 128 µg/mL (≈ 224 µM) | inactive | 19.3 mm | 128 µg/mL (≈ 224 µM) | 13.3 mm | 16 µg/mL (≈ 28 µM) | 
6 | Cn1c2c(c(=O)n(C)c1=O)C1(C(=O)N(Cc3cn(-c4ccc(Br)cc4)nn3)c3ccccc31)C(C#N)=C(N)O2 (stereo not given) | 64 µg/mL (≈ 109 µM) | 256 µg/mL (≈ 436 µM) | 32 µg/mL (≈ 54.5 µM) | 15.3 mm | inactive | 22.3 mm | 128 µg/mL (≈ 218 µM) | inactive | 20.6 mm | 64 µg/mL (≈ 109 µM) | 13.3 mm | 16 µg/mL (≈ 27.2 µM) | 
7 | CC1(C)CC(=O)C2=C(C1)OC(N)=C(C#N)C21C(=O)N(Cc2cn(-c3ccccc3)nn2)c2ccccc21 (stereo not given) | 256 µg/mL (≈ 520 µM) | 256 µg/mL (≈ 520 µM) | 128 µg/mL (≈ 260 µM) | 14.3 mm | inactive | 16.3 mm | 256 µg/mL (≈ 520 µM) | inactive | 14.6 mm | 128 µg/mL (≈ 260 µM) | 13.3 mm | 128 µg/mL (≈ 260 µM) | 
8 | COc1ccc(-n2cc(CN3C(=O)C4(C(C#N)=C(N)Oc5c4c(=O)n(C)c(=O)n5C)c4ccccc43)nn2)cc1 (stereo not given) | 256 µg/mL (≈ 475 µM) | 128 µg/mL (≈ 238 µM) | 256 µg/mL (≈ 475 µM) | 17.6 mm | inactive | 17.6 mm | 64 µg/mL (≈ 119 µM) | inactive | 15.3 mm | 512 µg/mL (≈ 951 µM) | 14.6 mm | 128 µg/mL (≈ 238 µM) | 
9 | C[C@@H]1[C@H](O)[C@@H](C)/C=C/C=C/C=C/C=C/C=C/C=C/C=C/[C@H](O[C@@H]2O[C@H](C)[C@@H](O)[C@H](N)[C@@H]2O)C[C@@H]2O[C@](O)(C[C@@H](O)C[C@@H](O)[C@H](O)CC[C@@H](O)C[C@@H](O)CC(=O)O[C@H]1C)C[C@H](O)[C@H]2C(=O)O [AMPHOTERICIN B] |  | 100 µg/mL (≈ 108 µM) |  | 18.3 mm |  |  | 100 µg/mL (≈ 108 µM) |  |  |  | 17.6 mm |  | 
10 | O=C(O)c1cn(C2CC2)c2cc(N3CCNCC3)c(F)cc2c1=O [CIPROFLOXACIN] | 6.25 µg/mL (≈ 18.9 µM) |  |  |  |  | 24 mm |  |  | 26.6 mm | 6.25 µg/mL (≈ 18.9 µM) |  | 6.25 µg/mL (≈ 18.9 µM) | 22 mm
11 | N#CC1=C(N)OC2=C(C(=O)CCC2)C12C(=O)N(Cc1cn(-c3ccc([N+](=O)[O-])cc3)nn1)c1ccccc12 (stereo not given) | 256 µg/mL (≈ 502 µM) | 512 µg/mL (≈ 1000 µM) | 128 µg/mL (≈ 251 µM) | 13.6 mm | inactive | 18.6 mm | 256 µg/mL (≈ 502 µM) | inactive | 17.6 mm | 256 µg/mL (≈ 502 µM) | 12.3 mm | 128 µg/mL (≈ 251 µM) | 
12 | COc1ccc(-n2cc(CN3C(=O)C4(C(C#N)=C(N)OC5=C4C(=O)CC(C)(C)C5)c4ccccc43)nn2)cc1 (stereo not given) | 256 µg/mL (≈ 490 µM) | 128 µg/mL (≈ 245 µM) | 128 µg/mL (≈ 245 µM) | 15.6 mm | inactive | 17.3 mm | 64 µg/mL (≈ 122 µM) | inactive | 15.6 mm | 256 µg/mL (≈ 490 µM) | 16.6 mm | 128 µg/mL (≈ 245 µM) | 
13 | CC1(C)CC(=O)C2=C(C1)OC(N)=C(C#N)C21C(=O)N(Cc2cn(-c3cccc(Cl)c3)nn2)c2ccccc21 (stereo not given) | 128 µg/mL (≈ 243 µM) | 512 µg/mL (≈ 972 µM) | 64 µg/mL (≈ 121 µM) | 13.6 mm | inactive | 20.6 mm | 256 µg/mL (≈ 486 µM) | inactive | 19.3 mm | 128 µg/mL (≈ 243 µM) | 12.3 mm | 32 µg/mL (≈ 60.7 µM) | 
14 | CC1(C)CC(=O)C2=C(C1)OC(N)=C(C#N)C21C(=O)N(Cc2cn(-c3ccc(F)c(Cl)c3)nn2)c2ccccc21 (stereo not given) | 128 µg/mL (≈ 235 µM) | 256 µg/mL (≈ 470 µM) | 64 µg/mL (≈ 117 µM) | 14.3 mm | inactive | 21.3 mm | 256 µg/mL (≈ 470 µM) | inactive | 19.6 mm | 128 µg/mL (≈ 235 µM) | 13.6 mm | 32 µg/mL (≈ 58.7 µM) | 
15 | Cn1c2c(c(=O)n(C)c1=O)C1(C(=O)N(Cc3cn(-c4ccc([N+](=O)[O-])cc4)nn3)c3ccccc31)C(C#N)=C(N)O2 (stereo not given) | 128 µg/mL (≈ 231 µM) | 512 µg/mL (≈ 925 µM) | 128 µg/mL (≈ 231 µM) | 13.6 mm | inactive | 18.6 mm | 512 µg/mL (≈ 925 µM) | inactive | 15.3 mm | 512 µg/mL (≈ 925 µM) | 12.6 mm | 64 µg/mL (≈ 116 µM) | 
16 | Cc1ccc(-n2cc(CN3C(=O)C4(C(C#N)=C(N)Oc5c4c(=O)n(C)c(=O)n5C)c4ccccc43)nn2)cc1 (stereo not given) | 128 µg/mL (≈ 245 µM) | 512 µg/mL (≈ 980 µM) | 128 µg/mL (≈ 245 µM) | 14.3 mm | inactive | 16.3 mm | 256 µg/mL (≈ 490 µM) | inactive | 14.3 mm | 256 µg/mL (≈ 490 µM) | 12.3 mm | 128 µg/mL (≈ 245 µM) | 
17 | COc1ccc(-n2cc(CN3C(=O)C4(C(C#N)=C(N)OC5=C4C(=O)CCC5)c4ccccc43)nn2)cc1 (stereo not given) | 128 µg/mL (≈ 259 µM) | 128 µg/mL (≈ 259 µM) | 64 µg/mL (≈ 129 µM) | 16.3 mm | inactive | 15.6 mm | 64 µg/mL (≈ 129 µM) | inactive | 14 mm | 512 µg/mL (≈ 1040 µM) | 16 mm | 32 µg/mL (≈ 64.7 µM) | 

Source: ChEMBL document CHEMBL3232914, “Ultrasound promoted one pot synthesis of novel fluorescent triazolyl spirocyclic oxindoles using DBU based task specific ionic liquids and their antimicrobial activity” (2014)
